In ChEMBL document CHEMBL4706645, “The discovery of novel small molecule allosteric activators of aldehyde dehydrogenase 2” (Eur J Med Chem, 2021):
Active and inactive are the calls of the source. No cut-off for these calls is given here.

Target: T1, Aldehyde dehydrogenase, mitochondrial (Homo sapiens) (UniProt P05091)
T1 sequence (whole entry): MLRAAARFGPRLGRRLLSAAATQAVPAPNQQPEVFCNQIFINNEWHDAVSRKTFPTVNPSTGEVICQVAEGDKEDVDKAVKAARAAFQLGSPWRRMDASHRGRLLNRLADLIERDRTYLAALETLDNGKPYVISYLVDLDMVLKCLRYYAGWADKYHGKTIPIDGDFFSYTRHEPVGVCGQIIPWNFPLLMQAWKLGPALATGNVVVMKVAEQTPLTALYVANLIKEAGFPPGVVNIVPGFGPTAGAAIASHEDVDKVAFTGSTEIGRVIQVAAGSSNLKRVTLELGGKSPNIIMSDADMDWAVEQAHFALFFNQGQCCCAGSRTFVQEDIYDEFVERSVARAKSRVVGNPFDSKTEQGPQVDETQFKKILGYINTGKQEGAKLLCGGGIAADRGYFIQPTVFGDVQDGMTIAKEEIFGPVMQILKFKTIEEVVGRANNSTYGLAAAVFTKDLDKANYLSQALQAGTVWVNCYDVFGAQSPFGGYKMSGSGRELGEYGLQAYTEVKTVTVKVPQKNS
Experiment: Allosteric activation of recombinant human full-length ALDH2 (18 to 517 residues) expressed in Escherichia coli at 100 uM using acetaldehyde as substrate measured after 3 hrs in presence of NAD+ by […] relative to Alda-1
Conditions: not given
Summary of the method: (§1)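 Read-out is absorbance at 450 nm, taken at room temperature. Starting concentrations are 5 mg/ml ALDH2, 25 mM acetaldehyde and 1 mM NAD+. Activity is the change in absorbance per minute (SlopeOD450). Maximum fold activation is calculated from ALDH2 activity with compound and corrected by the activity of the Alda-1 reference.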

Structure (SMILES)	fold change (FC)
COc1ccc(CNc2ccc(N3CCC(F)(F)CC3)c(C(=O)NCC3CC3)c2)cc1F	12%
COc1ccc(CNc2ccc(N3CCC(F)CC3)c(C(=O)NCC3CC3)c2)cc1F	inactive
COc1ccc(CN(C(C)=O)c2ccc(N3CCOCC3)c(C(=O)NCC3(O)CC3)c2)cc1F	inactive
COc1ccc(CNc2ccc(-c3ccccc3)c(C(=O)NCC3CC3)c2)cc1F	3%
O=C(O)c1cc(NCc2ccc3c(c2)OCO3)ccc1Cl	inactive
O=C(CCC(=O)OCC(=O)c1ccccc1Cl)Nc1ccc(Cl)cc1	6%
Fc1ccc(NCc2ccc3c(c2)OCO3)cc1	inactive
Clc1ccc(NCc2ccc3c(c2)OCO3)cc1Cl	inactive
COc1ccc(CN(C(C)=O)c2ccc(N3CCOCC3)c(C(=O)NCC(C)(C)O)c2)cc1F	inactive
COc1ccc(CN(C)c2ccc(N3CCOCC3)c(C(=O)NCC3CC3)c2)cc1F	inactive
Clc1cc(NCc2ccc3c(c2)OCO3)ccc1N1CCOCC1	inactive
COc1ccc(C(=O)Nc2ccc(N3CCOCC3)c(C(=O)NCC3CC3)c2)cc1F	inactive
O=C(O)c1cc(NCc2ccc(Cl)c(Cl)c2)ccc1N1CCOCC1	9%
COc1ccc(CNc2ccc(N3CCCCC3)c(C(=O)NCC3CC3)c2)cc1F	inactive
O=C(O)c1cc(NCc2ccc3c(c2)OCO3)ccc1N1CCOCC1	23%

Same assay, conditions: filed as activator

Structure (SMILES)	fold change (FC) [%]
COc1ccc(CNc2ccc(N3CCC(O)CC3)c(C(=O)NCC3CC3)c2)cc1F	80
COc1ccc(CNc2ccc(N3CCOCC3)c(C(=O)NCC(C)(C)F)c2)cc1F	101
COc1ccc(CNc2ccc(N3CCOCC3)c(C(=O)NCC(C)(C)O)c2)cc1F	120
COc1ccc(CNc2ccc(N3CCOCC3)c(C(=O)NCC3(O)CC3)c2)cc1F	97
CCNC(=O)c1cc(NCc2ccc(OC)c(F)c2)ccc1N1CCOCC1	63
CNC(=O)c1cc(NCc2ccc(OC)c(F)c2)ccc1N1CCOCC1	52
CCOC(=O)c1cc(NCc2ccc3c(c2)OCO3)ccc1N1CCOCC1	64
COc1ccc(CNc2ccc(N3CCOCC3)c(C(=O)NCC3CC3)c2)cc1F	104
COc1ccc(CNc2ccc(N3CCOCC3)c(C(=O)NCC3CCC3)c2)cc1F	41
CCCNC(=O)c1cc(NCc2ccc(OC)c(F)c2)ccc1N1CCOCC1	97
COc1ccc(CNc2ccc(N3CCOCC3)c(C(=O)NCC(C)C)c2)cc1F	92
COc1ccc(CNc2ccc(N3CCOCC3)c(C(=O)NCC3CCCCC3)c2)cc1F	80
COc1ccc(CNc2ccc(C3CCOCC3)c(C(=O)NCC3CC3)c2)cc1F	53
COc1ccc(CNc2ccc(N3CCOCC3)c(C(=O)N3CCCCC3)c2)cc1F	66
COc1ccc(CNc2ccc(N3CCOCC3)c(C(=O)NC3CC3)c2)cc1F	94
COc1ccc(CNc2ccc(N3CCOCC3)c(C(=O)NCC(C)(C)C)c2)cc1F	59
COc1ccc(CNc2ccc(N3CCOCC3)c(C(=O)NCC3CCCC3)c2)cc1F	51
COc1ccc(CNc2cccc(C(=O)NCC3CC3)c2)cc1F	56

Target: T2, Aldehyde dehydrogenase, mitochondrial (Homo sapiens, UniProt P05091)
T2 sequence (P05091 whole entry): T1 sequence (whole entry)
Experiment: Allosteric activation of recombinant human full-length ALDH2 (18 to 517 residues) expressed in Escherichia coli using acetaldehyde as substrate measured after 3 hrs in presence of NAD+ by […]
Conditions: not given
Summary of the method: as §1

Structure (SMILES)	EC50 [µM]
COc1ccc(CNc2ccc(N3CCOCC3)c(C(=O)NCC3CC3)c2)cc1F	17.9
O=C(NCc1ccc2c(c1)OCO2)c1c(Cl)cccc1Cl	4.3

System: Rattus norvegicus
Experiment: (§2) Protection against middle cerebral artery occlusion-induced Sprague-Dawley rat model of ischemic stroke-like event assessed as reduction in brain infarct size at 50 ug, icv pretreated for 5 mins followed by MCAO surgery for 2 hrs and subsequent reperfusion for 24 hrs by TCC staining based assay
Type: functional, organism-based
Conditions: dose 50.0 µg, time 26.08333 hrs

Structure (SMILES)	Activity
O=C(NCc1ccc2c(c1)OCO2)c1c(Cl)cccc1Cl	Active

System: Rattus norvegicus
Experiment: as §2, with “64” for “50”, “assay relative to control” for “assay”
Type: functional
Parameters: scale not given: the % may be the effect or the level left
Conditions: dose 64 µg; time 26.0833 hrs; 26.08 h

Structure (SMILES)	Activity [%]
COc1ccc(CNc2ccc(N3CCOCC3)c(C(=O)NCC3CC3)c2)cc1F	70
